The species named for experiment [1] is Rattus norvegicus. Kind of experiment: Antiallergic activity against IgE-mediated passive cutaneous anaphylaxis (PCA) in rats. The format is functional. The method, boiled down:
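Female Sprague–Dawley rats (90–125 g), fasted overnight, were sensitized with id injections of graded concentrations of IgE against egg albumin. Compound was given orally at 100 mg (base)/kg in 0.5% gum tragacanth to 4 rats, 1 h before challenge. Skin bluing diameters were read 30 min later, and the shift of the antibody dose-response curve to the right was expressed in multiples of antibody concentration.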

The species entered for experiment [2] is Rattus norvegicus. As to the kind of experiment: Antiallergic potency against IgE-mediated passive cutaneous anaphylaxis (PCA) in rats. Type of experiment: functional. The method, boiled down: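 Multiple-dose oral tests were run alongside aminophylline in female Sprague–Dawley rats (90–125 g). Bluing diameters were recorded 30 min after challenge, and activity was taken as the rightward shift of the antibody dose-response curve.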

The results in this text go back to ChEMBL document CHEMBL1122094, “Novel orally active inhibitors of passive cutaneous anaphylaxis in rats: N-[2-(4-pyridinyl)-4-pyrimidinyl]ureas and dialkyl [[[2-(4-pyridinyl)-4-pyrimidinyl]amino]methylene]malonates” (1982).

Bounds are passed on as bounds.

For `CC(C)(C)NC(=O)Nc1ccnc(-c2cccnc2)n1`, the PCA shift in the experiment listed under Rattus norvegicus [1] was determined as 5.8. Still for that read-out and setting: next, `CCCCOC(=O)Nc1ccnc(-c2ccncc2)n1`: 3; `Nc1ccnc(-c2ccccn2)n1`: 2.5. Same read-out and setting: next, `CC(C)CC(=O)Nc1ccnc(-c2ccncc2)n1`: 5; `CCCCN(C(=O)NC(C)C)c1ccnc(-c2ccncc2)n1.CS(=O)(=O)O.CS(=O)(=O)O`: 4.2. With `COC(=O)C(/C=N/c1ccnc(-c2ccncc2)n1)=C(\O)OC`, in the experiment filed under Rattus norvegicus [2], the Potency is listed as 5.8. The PCA shift in the experiment filed under Rattus norvegicus [1] is on record as >10. The like results for `CCCCNC(=O)Nc1ccnc(-c2ccncc2)n1` were, in that order, 2.4 and >10. As for `CC(C)(C)Nc1ccnc(-c2ccncc2)n1`, the PCA shift in the experiment filed under Rattus norvegicus [1] amounted to 1.5. The same measure, in the same setting: to `CCO/C(O)=C(C#N)\C(C)=N\c1ccnc(-c2ccncc2)n1` belongs 5; to `CCN(CC)c1cc(C)nc(-c2ccncc2)n1.Cl.Cl`, 2.2.

With `CCNc1ccnc(-c2ccncc2)n1`, the PCA shift in the experiment filed under Rattus norvegicus [1] is recorded as 8.4. For the compound `CC(=O)Nc1ccnc(-c2ccncc2)n1`, in the experiment listed under Rattus norvegicus [1], the PCA shift is on record as 1.7. Still for that read-out and setting: next, `CC(C)(C)CNC(=O)Nc1ccnc(-c2ccncc2)n1`: 2.2. On the same count and under the same terms, to `CCCCNc1ccnc(-c2ccncc2)n1` belongs 7.6; to `CNc1ccnc(-c2ccncc2)n1`, 7.4. `CCOC(=O)C(/C=N/c1ccnc(-c2cccnc2)n1)=C(\O)OCC` registered a Potency in the experiment listed under Rattus norvegicus [2] of 0.8. Also, in the experiment listed under Rattus norvegicus [1], the PCA shift is >10. For the compound `Cc1cc(NC(=O)NC(C)(C)C)nc(-c2ccncc2)n1`, in the experiment listed under Rattus norvegicus [1], the PCA shift was 3.2. The same measure, in the same setting: next, `CN(C)c1ccnc(-c2ccncc2)n1`: 1.5; `Nc1ccnc(-c2cccnc2)n1`: 4.2. The same measure, in the same setting: to `CCOC(=O)C(/C=N/c1ccnc(-c2ccccn2)n1)=C(\O)OCC.CS(=O)(=O)O` belongs 4.1. Still for that read-out and setting: to `CCCCCC(=O)Nc1ccnc(-c2ccncc2)n1` belongs 7. As for `Cc1cc(N(C)C)nc(-c2ccncc2)n1.Cl.Cl`, in the experiment listed under Rattus norvegicus [1], the PCA shift turned out to be 5. Still for that read-out and setting: to `CC(C)(C)CC(=O)Nc1ccnc(-c2ccncc2)n1` belongs 2.2; to `CCOC(=O)C(/C=N/c1cc(C)nc(-c2ccncc2)n1)=C(/O)OCC`, 7.8; to `CC(=O)C(=CNc1ccnc(-c2ccncc2)n1)C(C)=O`, 5.6. On the same count and under the same terms, to `Cc1cc(N(CCO)CCO)nc(-c2ccncc2)n1` belongs 6.3; to `CCC(CC)NC(=O)Nc1ccnc(-c2ccncc2)n1.CS(=O)(=O)O.CS(=O)(=O)O`, 6.4. On to `CN(C(=O)NC(C)(C)C)c1ccnc(-c2ccncc2)n1`, for which the PCA shift in the experiment filed under Rattus norvegicus [1] was 4. The same measure, in the same setting: next, `CS(=O)(=O)O.CS(=O)(=O)O.Cc1cc(NN)nc(-c2ccncc2)n1`: 2; `NC(=O)Nc1ccnc(-c2ccncc2)n1`: 4.8; `CCCCNC(=O)Nc1ccnc(-c2cccnc2)n1`: 8.5. The same measure, in the same setting: next, `Cc1cc(O)nc(-c2ccncc2)n1`: 2.8. Regarding `CC(C)(CO)NC(=O)Nc1ccnc(-c2ccncc2)n1`, the Potency in the experiment listed under Rattus norvegicus [2] amounted to 1. The PCA shift in the experiment listed under Rattus norvegicus [1] is recorded as >10. Take `CC(C)(C)OC(=O)Nc1ccnc(-c2ccncc2)n1`: the PCA shift in the experiment listed under Rattus norvegicus [1] is reported as 1.6. On the same count and under the same terms, next, `CC(C)C(=O)Nc1ccnc(-c2ccncc2)n1`: 2.3. On the same count and under the same terms, next, `CC(C)NC(=O)N(C)c1ccnc(-c2ccncc2)n1`: >10; `CCN(CC)C(=O)Nc1ccnc(-c2ccncc2)n1`: 8.9; `CC(C)(C)NC(=O)Nc1ccnc(-c2cc[n+]([O-])cc2)n1`: 1.5. Take `Cc1cnc(-c2ccncc2)nc1NC(=O)NC(C)(C)C`: the PCA shift in the experiment filed under Rattus norvegicus [1] is 3.5. As to `CCOC(=O)C(/C=N/c1ccnc(-c2ccncc2)n1)=C(\O)OCC`, the Potency in the experiment filed under Rattus norvegicus [2] was found to be 2.4. The PCA shift in the experiment filed under Rattus norvegicus [1] is recorded as >10.

For the compound `CNC(=O)Nc1ccnc(-c2ccncc2)n1`, the Potency in the experiment listed under Rattus norvegicus [2] is reported as 3.8. Further, the PCA shift in the experiment filed under Rattus norvegicus [1] is given as >10. As to `CCNC(=O)Nc1ccnc(-c2ccncc2)n1`, in the experiment filed under Rattus norvegicus [2], the Potency is reported as 7. For the same compound, the PCA shift in the experiment filed under Rattus norvegicus [1] is >10. For `CC(C)Nc1ccnc(-c2ccncc2)n1`, the PCA shift in the experiment listed under Rattus norvegicus [1] is 9.

Take `Cc1cc(Cl)nc(-c2ccncc2)n1`: in the experiment listed under Rattus norvegicus [1], the PCA shift was determined as 1.4. As to `CC(C)(C)NC(=O)Nc1ccnc(-c2ccncc2)n1`, in the experiment filed under Rattus norvegicus [2], the Potency came out at 3.9. The PCA shift in the experiment listed under Rattus norvegicus [1] was >10. Regarding `CCO/C(O)=C(C#N)\C=N\c1ccnc(-c2ccncc2)n1`, the PCA shift in the experiment filed under Rattus norvegicus [1] turned out to be 9.4. Still for that read-out and setting: next, `CC1(C)OC(=O)C(/C=N/c2ccnc(-c3ccncc3)n2)=C(O)O1`: 2.2; `CC(C)(C)NC(=O)Nc1ccnc(-c2ccccn2)n1`: 4.5; `CNc1cc(C)nc(-c2ccncc2)n1`: 4.9.

With `Nc1ccnc(-c2cc[n+]([O-])cc2)n1`, the PCA shift in the experiment filed under Rattus norvegicus [1] worked out at 3.8. `Cc1cc(N)nc(-c2ccncc2)n1`: the PCA shift in the experiment filed under Rattus norvegicus [1] turned out to be 10.2. `CC(C)NC(=O)Nc1ccnc(-c2cccnc2)n1` registered a Potency in the experiment listed under Rattus norvegicus [2] of 1.6. For the same compound, the PCA shift in the experiment listed under Rattus norvegicus [1] is >10. Taken in the same sequence, the figures for `CC(C)NC(=O)Nc1ccnc(-c2cc[n+]([O-])cc2)n1.CS(=O)(=O)O.CS(=O)(=O)O` were 1.8 and 5.4. As to `CCNC(=O)Nc1ccnc(-c2cccnc2)n1`, in the experiment listed under Rattus norvegicus [2], the Potency was found to be 4.8. The PCA shift in the experiment listed under Rattus norvegicus [1] is reported as >10.

In the experiment filed under Rattus norvegicus [2], `COC(=O)C(/C=N/c1ccnc(-c2cccnc2)n1)=C(\O)OC` returned a Potency of 2.9. The PCA shift in the experiment listed under Rattus norvegicus [1] is >10. On to `CCO/C(O)=C(\C=N\c1ccnc(-c2ccncc2)n1)C(C)=O`, for which the PCA shift in the experiment filed under Rattus norvegicus [1] came out at 2.9. The same measure, in the same setting: next, `CC(C)(C)C(=O)Nc1ccnc(-c2ccncc2)n1`: 4.2. `CC(C)NC(=O)Nc1ccnc(-c2ccncc2)n1`: the Potency in the experiment filed under Rattus norvegicus [2] came to 2.4. Also, the PCA shift in the experiment listed under Rattus norvegicus [1] is recorded as >10. As for `Nc1ccnc(-c2ccncc2)n1`, the PCA shift in the experiment listed under Rattus norvegicus [1] is 8.6. Same read-out and setting: next, `CCCNC(=O)Nc1ccnc(-c2ccncc2)n1`: >10.
